Experimental data of several laboratories.
Compare with care: the assays were run in different laboratories.
Target: Serine/threonine-protein kinase TBK1 (TBK1, Homo sapiens, UniProt Q9UHD2)
Sequence (Q9UHD2 1-729, as in one of the studies): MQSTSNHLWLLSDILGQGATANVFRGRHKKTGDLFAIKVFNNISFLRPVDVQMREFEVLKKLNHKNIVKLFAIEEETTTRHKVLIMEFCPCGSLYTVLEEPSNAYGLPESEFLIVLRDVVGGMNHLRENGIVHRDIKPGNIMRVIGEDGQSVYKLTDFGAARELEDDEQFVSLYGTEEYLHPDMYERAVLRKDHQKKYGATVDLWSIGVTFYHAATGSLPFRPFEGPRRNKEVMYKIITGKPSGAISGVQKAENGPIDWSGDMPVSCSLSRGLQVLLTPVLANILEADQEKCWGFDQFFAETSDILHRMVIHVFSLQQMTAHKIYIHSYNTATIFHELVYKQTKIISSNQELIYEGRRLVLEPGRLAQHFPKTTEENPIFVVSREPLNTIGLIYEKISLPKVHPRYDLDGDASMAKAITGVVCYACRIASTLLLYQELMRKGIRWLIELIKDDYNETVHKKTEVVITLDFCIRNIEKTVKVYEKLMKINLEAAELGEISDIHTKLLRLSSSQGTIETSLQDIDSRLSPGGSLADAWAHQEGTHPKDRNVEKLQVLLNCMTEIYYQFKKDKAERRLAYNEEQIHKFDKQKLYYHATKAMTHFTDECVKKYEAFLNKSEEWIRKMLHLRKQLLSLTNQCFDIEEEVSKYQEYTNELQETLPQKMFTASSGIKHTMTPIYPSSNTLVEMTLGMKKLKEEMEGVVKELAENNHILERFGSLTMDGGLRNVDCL

Cc1cnn2ncc(-c3ccnc(N(C)C)n3)c2c1 gave a remaining binding of 82% (binding; 1 µM).
O=C(NCCCN1CCOCC1)c1ccc(Nc2nccc(-c3cc4ccccc4s3)n2)cc1 has a remaining binding of 70% (binding, competition with immobilised ligand; 1 µM).
Nc1ncc2c(n1)-c1c([nH]c3ccc(C#CC4CC4)cc13)CCCC2 gave a remaining binding of 88% (binding, competition with immobilised ligand; 1 µM).
For N[C@H]1CCN(c2nccc(-c3cnn4ncccc34)n2)C1, the remaining binding was 100% (binding; 1 µM).
The remaining binding of COc1ccc2c(c1)O[C@H](c1ccc(OC)c(OC)c1)C[C@@H]2NC(=O)C1(c2ccc3c(c2)OC(F)(F)O3)CC1 is reported as 99% (cell-free assay, competition with immobilised ligand; 1 µM).
O=C(Nc1c[nH]nc1C(=O)NC1CCNCC1)c1cc(F)cc(F)c1 has a remaining binding of 100% (binding, competition with immobilised ligand; 1 µM).
O=c1nc(-c2ccccn2)sc2ccccc12 gave a remaining binding of 91% (binding, competition with immobilised ligand; 1 µM).
COc1cnc(Nc2cccc(S(N)(=O)=O)c2)nc1N1CCN(c2ccccc2)CC1 gave a remaining binding of 61% (binding, competition with immobilised ligand; 1 µM).
The remaining binding of O=C(c1ccc(Nc2nccc(-c3cc4ccccc4s3)n2)cc1)N1CCC(N2CCCC2)CC1 is reported as 27% (binding, competition with immobilised ligand; 1 µM).
COc1cccc(CNC(=O)c2nc3scc(COCc4ccc(C(=O)O)cc4)c3c(=O)[nH]2)c1 has a remaining binding of 94% (cell-free assay, competition with immobilised ligand; 1 µM).
COc1ncc2cc3ccccc3nc2c1C#N gave a remaining binding of 98% (cell-free assay, competition with immobilised ligand; 5 µM).
C[C@H]1CCN(c2nccc(-c3cnn4ncccc34)n2)C1 gave a remaining binding of 80% (binding; 1 µM).
CCN1CCN(Cc2ccc(C(=O)Nc3ccc(C)c(Oc4ccc5c(c4)CC(=O)N5)c3)cc2C(F)(F)F)CC1 gave a remaining binding of 50% (binding, competition with immobilised ligand; 1 µM).
CS(=O)(=O)NCC[C@H](NC(=O)c1cncc2c1cnn2-c1ccc(F)cc1)c1ccnc(S(C)(=O)=O)c1 gave a remaining binding of 94% (cell-free assay, competition with immobilised ligand; 1 µM).
The remaining binding of FC(F)(F)Oc1cccc(-c2cnc3ccc(-c4ccncc4)nn23)c1 is reported as 54% (binding, competition with immobilised ligand; 5 µM).
The remaining binding of CN(CCCC(F)(F)F)c1nccc(-c2cnn3ncccc23)n1 is reported as 91% (binding; 1 µM).
O=C(NCCCN1CCOCC1)c1ccc(Nc2ncc(Cl)c(-c3ccc(Cl)s3)n2)cc1 gave a remaining binding of 23% (binding, competition with immobilised ligand; 1 µM).
For CC(C)(O)c1cncc(-c2nc3ccc(F)cc3n2C2CC2)c1, the remaining binding was 72% (cell-free assay, competition with immobilised ligand; 1 µM).
With COc1ccnn2ncc(-c3ccnc(N(C)C)n3)c12 the remaining binding was 68% (binding; 1 µM).
O=C(Nc1ccc(Oc2ccc(F)cc2)cc1)N1CCc2ncccc2[C@H]1c1ccc(F)cc1 gave a remaining binding of 81% (cell-free assay, competition with immobilised ligand; 1 µM).
For c1cnn2ncc(-c3ccnc(N4CCC45COC5)n3)c2c1, the remaining binding was 41% (binding; 1 µM).
